Screening results (PubChem)
Only a selection was taken, and hits are over-represented in it overall.
INS promoter act: TRM-6 insulin promoter activation | TRM-6 cells, insulin promoter eGFP reporter, imaging; plate-scaled: unstimulated 0, stimulated control 100 | activation, % at 2 µM | 130,000 tested, 0.81% active;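 active = activation at 2 µM above a set limit, confirmed on inspection of the cell images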;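 also: share of cells whose green reporter signal exceeds an intensity cutoff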
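System: human fetal islet-derived TRM-6 cells with tamoxifen-inducible insulin promoter–eGFP reporter; input: seeding density of 1,000 cells per well; buffer or medium: Low-glucose (5.5 mM) medium with tamoxifen; incubation: compound exposure 48 h, 37 °C; measured by: high-content imaging of fixed cells with Hoechst nuclear stain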
Each line names hits and unclear results; the compound was inactive in the other large screens; [ ] = another dose, or the depositor's remark.

O=C(C/C=N/OCc1ccc(F)cc1Cl)c1cnc(-c2ccccc2)s1	none
CCOC(=O)C(=O)Nc1cc(Cl)ccc1C	none
CC(C)NC(=O)NC(=O)COC(=O)c1cccc(S(=O)(=O)N2CCCCC2)c1	none
COc1ccc(C(=O)NC=C2C(=O)OC(C)(C)OC2=O)cc1	none
CCNc1nc(NC(C)C)nc(OCC)n1	none
O=C(N/N=C/c1c[nH]c2ccccc12)c1[nH]c2ccc(Br)cc2c1-c1ccccc1	none
CCc1cccc(NC(=O)CCSCCC(=O)Nc2cccc(CC)c2)c1	INS promoter act 90
COc1cc(/C=N/NC(=O)c2cccc([N+](=O)[O-])c2)ccc1OCc1ccccc1	none
Cc1ccc(NC(=O)CN(C)C(=O)CSc2nc3ccccc3o2)cc1	none
N#Cc1ccccc1Cn1cc(/C=N/Nc2ccc([N+](=O)[O-])cn2)c2ccccc21	INS promoter act 400
Cc1cc(C2(c3ccc(O)c(C)c3)C(=O)Nc3ccccc32)ccc1O	INS promoter act 127
COc1ccc(OC)c(C(=O)CSc2nnc(Cc3cccs3)n2CCc2ccccc2)c1	none
CCOC(=O)c1sc(=S)n(-c2ccc(Cl)cc2)c1SC	none
COC(=O)C/C(O)=C(/N=Nc1cccc(C(F)(F)F)c1)C(=O)OC	none
COc1cc(/C=C/C(=O)O)ccc1OCc1cnc(Cl)s1	none
Cc1ccc(C(=O)COC(=O)CCC(=O)NC2CCCCC2)cc1C	none
Cc1ccc(Oc2ncccc2COC(=O)Nc2ccccc2C)cc1	INS promoter act 369
Cn1cccc1/C=C(/C#N)c1ccc(F)cc1	INS promoter act 438
COc1ccc(S(=O)(=O)N(C)CC(=O)N2CCOCC2)cc1Cl	INS promoter act 462
CC1=C(C(=O)OCC2CCCO2)C(c2coc3ccccc3c2=O)C2=C(CCCC2=O)N1 (configuration not stated)	none
CCCC(C)c1nnc(NC(=O)c2cc(C(=O)OC)cc([N+](=O)[O-])c2)s1 (configuration not stated)	none
COc1ccc(CCNC(=O)c2cc(S(=O)(=O)N3CCC4(CC3)OCCO4)ccc2F)cc1OC	none
CC(=O)c1ccc(NC(=O)N2CCN(c3cccc(Cl)c3)CC2)cc1	none
COc1ccccc1N1CCN(c2nc3c(C)cccn3c(=O)c2C=O)CC1	none
O=C(N/N=C/c1ccc[nH]1)c1ccncc1	none
CCC(C)N1C(=O)/C(=C/c2c(NCCCOC(C)C)nc3c(C)cccn3c2=O)SC1=S (configuration not stated)	INS promoter act 163.9
CC(=O)c1ccc(N2CCN(C(=S)Nc3cccc(F)c3)CC2)cc1	INS promoter act 138
COc1ccc(/C=N/NC(=O)c2ccncc2)cc1Cn1nc([N+](=O)[O-])c(Br)c1C	INS promoter act 393.8
Cc1ccc(OCCN2C(=O)NC3(CCc4ccccc4C3)C2=O)cc1 (configuration not stated)	none
NC(=O)C(c1ccccc1)C1CCCC1 (configuration not stated)	none
Cc1nc2cc3nc(C(F)(F)F)[nH]c3cc2[nH]1	none
O=C(Nc1ccc(Cl)cc1)OCCn1nnnc1C(c1ccccc1)N1CCOCC1 (configuration not stated)	INS promoter act 88.6
Cc1nn(-c2ccccc2)c(Cl)c1CN(C(=O)CCl)c1ccc(Cl)cc1	none
O=C(Oc1ccccc1C(=O)Nc1ccccc1)c1ccccc1Br	none
Cc1ccc(C)c(OCC(=O)Nc2nc3ccc([N+](=O)[O-])cc3s2)c1C	none
CNc1nc(C)nc(-n2nc(C)cc2C)n1	INS promoter act 660.0
O=C(NN1C(=O)c2ccccc2C1=O)c1ccccc1[N+](=O)[O-]	none
CCSc1ncnc2c1sc1nc3c(cc12)COC(C)(C)C3	none
Cc1ccc(-n2ncc3c(SCc4ccccc4)ncnc32)cc1	none
Cc1nnc(SCc2cc(=O)[nH]c(N3CCCCC3)n2)s1	none
CC1CC(C)CN(C(=O)CCc2ccccc2)C1 (configuration not stated)	none
CS(=O)(=O)c1ccc(C(=O)OCc2nnc(-c3ccccc3)o2)cc1[N+](=O)[O-]	none
CCN(CC)c1ccc2c(c1)oc(=O)c1c(Cl)cc(=O)oc12	none
CCc1ccc(NC(=S)N2CCN(c3cccc(C(F)(F)F)c3)CC2)cc1	none
COC(=O)c1cc(OC)nc2c1c(=O)n(C)c(=O)n2C	none
CCOC(=O)C(C)Sc1ncnc2nc[nH]c12 (configuration not stated)	INS promoter act 513
Cc1ccc(Cn2nnnc2CN2CCC(O)(c3ccc(F)cc3)CC2)cc1	none
COc1ccc2nc(C)c(C(=O)NN)cc2c1	none
Cc1cc(C)n(Cc2ccc(NC(=O)c3ccc(COc4ccccc4Br)cc3)cc2)n1	none
O=C(CSc1ncnc2ccccc12)N1CCN(c2ccccc2)CC1	none
O=C(c1cccc(NS(=O)(=O)c2cccc([N+](=O)[O-])c2)c1)N1CCOCC1	none
Cc1ccccc1OCc1n[nH]c(=S)n1Cc1ccccc1	none
Cc1ccccc1Oc1ncnc(N)c1[N+](=O)[O-]	none
CCC(CC)c1nnc(NC(=O)c2ccc(N3CCCC3=O)cc2)s1	none
NS(=O)(=O)c1cc2c(cc1Cl)NC(C1C[C@H]3C=C[C@@H]1C3)NS2(=O)=O (some centres not stated)	none
CC1(C(=O)NCCN2CCOCC2)C=CC2(CCCCC2)N1C(=O)c1ccccc1 (configuration not stated)	none
C(=C1/CCCC2=C1Nc1ncnn1C2c1ccccc1)/c1ccccc1 (configuration not stated)	none
COc1ccc(C2C(C#N)=C(N)Nc3onc(C(C)(C)C)c32)c(OC)c1 (configuration not stated)	none
Cc1ccc(S(=O)(=O)Nc2cc(C(C)C)c(O)cc2C)cc1	none
CCOC(=O)C1CCCN(C(=O)CCc2ccccc2)C1 (configuration not stated)	none
O=C(c1ccco1)N1CCN(Cc2nc3cc(Cl)ccc3c(=O)[nH]2)CC1	none
CC(=O)Nc1ccccc1C(=O)C(=O)Nc1ccc(C(=O)NCC2CCCO2)cc1 (configuration not stated)	none
Cc1ccc(C(=O)C(C)OC(=O)c2ccccc2[N+](=O)[O-])cc1 (configuration not stated)	none
COc1ccc(NCC(=O)N/N=C/C(C)c2ccccc2)cc1 (configuration not stated)	none
OCCN(Cc1ccccc1)Cc1cccc(F)c1	INS promoter act 81
CC(=O)/C(=C/c1ccc(N(C)C)cc1)C(=O)c1ccccc1	none
Cc1ccc(Nc2nc(N)c([N+](=O)[O-])c(N3CCC(C)CC3)n2)cc1C	INS promoter act 528.6
COc1ccc(C(=O)NNC(=O)c2cccc(F)c2)cc1	none
O=[N+]([O-])c1ccc(N/N=C/c2ccc[nH]2)cc1	INS promoter act 245
CCOC(=O)C(CC)Sc1ncnc2nc[nH]c12 (configuration not stated)	none
O=c1c(-c2cc3ccccc3o2)[n+]([O-])c2ccccc2n1OCc1ccccn1	none
OCCCc1n[nH]c(=S)n1-c1ccccc1	none
CC1CCCN(C(C(=O)NC2CCCCC2)c2cc3c(cc2[N+](=O)[O-])OCO3)C1 (configuration not stated)	none
CC1Cc2ccccc2N1C(=O)CSc1nnc(-c2ccc(S(=O)(=O)N3CCOCC3)cc2)n1C (configuration not stated)	none
COc1ccc(-c2c(C)n([O-])c3c([n+]2=O)CCCC3)cc1OC	none
CCC(NS(=O)(=O)c1cn(C)nc1C)c1ccccc1 (configuration not stated)	none
CCC(C)NC(=O)c1n[nH]c(=O)c2ccccc12 (configuration not stated)	none
CC(=O)N1C2CCCCC2S[C@H]2CCCCC21 (some centres not stated)	INS promoter act 200.0
CC(OC(=O)c1ccccc1NCc1ccco1)C(=O)Nc1ncc(Cl)cc1Cl (configuration not stated)	none
C/C(=N\OCC(=O)N/N=C/c1ccccc1)c1cccs1	none
